# Rows were chosen to be rich in hits. Some 2.5% of all compounds tested hit in one or more screens of this group.
# SENP8 block-1 – SENP8 protease inhibition; 330,000 tested, 1.2% active; inhibition, % at 10 µM; Q96LD8; purified SENP8, Z-RLRGG-aminoluciferin cleavage, luminescence; in the data active = inhibition above about 50%
# SENP8 block-2 – inhibitors of human SENP8 protease; Q96LD8; recombinant SENP8, Nedd8 substrate fluorescence; inhibition, % at 20 µM; 360,000 tested, 0.64% active; AID 602440; in the data active = inhibition mostly above about 40%, no sharp cut-off; inactive = mostly below about 27%
# SENP7 block – blocks the human protease SENP7. recombinant SENP7, Z-RLRGG-aminoluciferin luminescence, 40 min. inhibition, % at 5 µM. 330,000 tested, 1.5% active. AID 434973;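 active = inhibition above about 50% at the single test dose, limit read from the data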;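 also: plate controls were DMSO with enzyme for no effect and no enzyme buffer wells for full effect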
# SENP6 inh – SENP6 protease inhibition. Recombinant SENP6 catalytic domain, aminoluciferin luminescence. inhibition, % at 10 µM. 330,000 tested, 1.8% active. AID 2599;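 active = inhibition above about 50% at the single tested dose, limit read from the data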;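 also: plate controls were DMSO wells with enzyme for no effect and DMSO wells lacking enzyme for full effect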
# Target sequence (Q9GZR1 628-1112 limits assumed): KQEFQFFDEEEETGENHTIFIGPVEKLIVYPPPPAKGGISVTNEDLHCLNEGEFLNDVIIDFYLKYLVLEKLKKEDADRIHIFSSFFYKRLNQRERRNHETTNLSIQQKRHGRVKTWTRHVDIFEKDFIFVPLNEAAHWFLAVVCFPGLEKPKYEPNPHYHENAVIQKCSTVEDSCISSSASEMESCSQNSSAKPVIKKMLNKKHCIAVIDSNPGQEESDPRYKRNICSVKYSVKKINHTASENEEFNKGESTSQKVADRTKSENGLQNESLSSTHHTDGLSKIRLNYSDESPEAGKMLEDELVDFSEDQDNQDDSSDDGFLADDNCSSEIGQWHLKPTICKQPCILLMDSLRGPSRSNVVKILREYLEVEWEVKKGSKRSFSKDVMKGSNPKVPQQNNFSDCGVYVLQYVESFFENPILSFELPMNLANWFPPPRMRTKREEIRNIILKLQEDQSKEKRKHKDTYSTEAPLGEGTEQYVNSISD
# SENP1 FRET inh – inhibitors of human SENP1 SUMO protease catalytic domain; 360,000 tested, 0.21% active; Q9P0U3; recombinant SENP1 catalytic domain, CyPet-SUMO1-YPet FRET cleavage; inhibition, % at 10 µM;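 active = inhibition at least 30% at 10 µM, raw YFP signal under a set limit, fluorescence ratio 0.5 to 1.5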;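 also: 0% = enzyme with DMSO and 100% = no enzyme wells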
#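 Material – human SENP1 catalytic domain · Input – SENP1 enzyme, 20 pM final · Compound dosing – single concentration of 10 µM compound, 0.5% DMSO final · Timing – enzyme reaction for 50 min at room temperature, dark · Measured by – FRET fluorescence in CFP and YFP emission channels · Control set – no-enzyme wells low, DMSO-plus-enzyme wells high control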
# * hit, by the source's call; i = inactive; x = not tested or not shown.
SMILES,SENP8 block-1,SENP8 block-2,SENP7 block,SENP6 inh,SENP1 FRET inh
COC(=O)c1ccc(Cn2nnc3ccccc32)cc1,-5.9,5.7,-5.9,-6.2,1.5
Cc1csc(-c2ccc3cc(Cl)cc(Cl)c3n2)n1,x,-364.7,x,x,-1.1
Cc1noc(C)c1C(=O)Nc1nc2ccccc2s1,93.6*,-44.8,97.8*,96.6*,-2.8
CCCN1C(=O)/C(=C/C=C2\N(CC)c3ccccc3C2(C)C)SC1=S,7.4,44.3*,4.6,4.7,77.6
O=C1C2C(C(=O)N1/N=C/c1cc(Br)cc([N+](=O)[O-])c1O)C1C=CC2C12CC2 (stereo not drawn),1.1,40.9*,-5.4,-8.0,11.6
S=c1[nH]nc(-c2c[nH]c3ccccc23)o1,6.1,-297.6,4.5,-9.5,1.5
COC(=O)CC1OCC=C2CN3CCC45C6=CC(=O)C(=O)C([N+](=O)[O-])=C6NC4C1C2CC35 (stereo not drawn),x,109.6*,x,x,2.2
C[C@@H]1CN([C@@H](C)CO)C(=O)c2cc(Br)cnc2O[C@H]1CN(C)Cc1cccnc1,x,19.6,x,x,0.8
COC(=O)[C@@]12C[C@@H](CC(=O)N3CCN(C(=O)C4CC4)CC3)C(=O)N(CCc3ccc(OC)c(OC)c3)C1=CCC(C)(C)C2,x,22.0,x,x,-1.3
CC(/C=C(\NC(=O)c1ccccc1)C(=O)N=Nc1c(O)[nH]c2ccc(C)cc12)=C\c1ccccc1,-1.1,51.3*,2.7,-7.8,3.2
O=S(=O)(Nc1ccc(-c2nc3cccnc3s2)cc1)c1ccccc1F,65.9*,-467.8,38.5,82.8*,-54.4
O=C(Nc1sc2c(c1C(=O)O)CCCC2)c1ccc(Cl)cc1,78.0*,-119.7,37.4,89.1*,1.6
CC(c1ccccc1)n1c(SCC(=O)Nc2ccccc2)n[nH]c1=O (stereo not drawn),-8.4,16.4,8.7,-10.2,2.8
CCC(=O)NC(c1cccs1)c1cc([N+](=O)[O-])c2cccnc2c1O (stereo not drawn),6.6,66.1*,10.0,3.4,-0.4
Cc1ccccc1NC(=S)NC1(C)CCS(=O)(=O)C1 (stereo not drawn),-12.3,6.5,-5.1,0.1,2.7
COc1ccc(CC(=O)Nc2cccc(-c3ccc4nnc(C)n4n3)c2)cc1OC,3.0,13.1,10.5,5.7,1.9
CCc1ccc(-c2csc(NC(=O)Oc3ccccc3)n2)cc1,-2.7,-1.4,-4.5,19.1,0.1
N/C(=N\OC(=O)c1cccc2ccccc12)c1cccc([N+](=O)[O-])c1,-4.1,12.4,5.0,5.6,1.8
O=Cc1cc(N=Nc2cccc(C(=O)O)c2)ccc1O,96.6*,22.6,97.6*,94.8*,11.5
CCOC(=O)c1cccc(NC(=O)Cn2c(CC(=O)N3CCCC3)nc3ccccc32)c1,0.6,x,3.2,76.4*,x
O=C(c1cccn2c(=O)c3cc4ccccc4cc3nc12)N1CCN(c2ccccc2)CC1,27.8,x,69.8*,45.2,x
O=C(Nc1ccc([N+](=O)[O-])cc1)C(=O)Nc1cccc(C(=O)O)c1,96.6*,4.8,98.9*,99.3*,1.0
CC(=O)c1c(C)oc2c1C(=O)c1ccccc1C2=O,x,40.9*,x,x,11.2
O=[N+]([O-])c1ccc(O)c(/C=N\N=C2c3ccccc3-c3ccccc32)c1,-3.0,38.6,3.9,6.7,58.1*
COc1cccc2c1C(=O)c1c(O)c3c(c(O)c1C2=O)C[C@@](O)(C(=O)CO)C[C@@H]3OC1CC(N)C(O)C(C)O1 (stereo partly drawn),x,94.0*,x,x,96.8
SMILES,SENP8 block-1,SENP8 block-2,SENP7 block,SENP6 inh,SENP1 FRET inh
O=C(Nc1ccccc1)Nc1cccc(Cl)c1Cl,30.2,17.2,54.6*,74.4*,-0.4
COc1cc(OC)c(-c2c3cc(O)c(=O)cc-3oc3cc(O)c(O)cc23)cc1OC,-6.7,24.5,-6.3,17.6,87.7*
NC(N)=NN=C1CCC(c2ccccc2)CC1 (stereo not drawn),1.8,24.4,2.9,-22.3,-1.2
COc1c(OC(C)=O)c(=O)n2c3ccccc3c3ccnc1c32,6.0,-197.5,-0.6,8.1,68.7*
COc1ccc(-c2csc(NC(=O)CCN3C(=O)C4CC=CCC4C3=O)n2)cc1OC (stereo not drawn),12.4,-2.7,-0.6,-6.4,-1.0
COc1ccc(NS(=O)(=O)c2cc3c(cc2C)N(C(C)=O)CCO3)cc1OC,-1.4,21.0,8.5,-18.6,1.9
CC(C)CNC(=O)C1(C)CCCCCN1Cc1ccccc1-c1ccccc1 (stereo not drawn),x,15.7,x,x,0.1
CC(/C=N/NC(=O)c1sc(N)nc1C)=C\c1ccccc1,-0.8,-162.0,69.4*,35.7,2.9
